# An excerpt weighted towards active compounds, which were near 1.7% of everything screened.
# CSN inh: inhibitors of CSN-mediated cullin deneddylation, primary screen, biochemical, fluorescence polarization, uHTS. inhibition, % at 12.5 µM. COP9 signalosome complex subunit 5 (Homo sapiens), Q92905. hit rate 0.38% among 360,000. Purified CSN, SCF-Nedd8-OG deneddylation;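 active means pattern-corrected inhibition above about 35%, with an unprinted fluorescence ratio check between 0.5 and 1.5, limit read from the data, passing the limit was not always enough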;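 further: 0% = enzyme with substrate and 100% = substrate without enzyme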
#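 Assay system: Purified human Csn5 enzyme expressed in HEK293T cells | Amount: Enzyme 0.24 nM | Measured by: Fluorescence polarization readout | Medium: Tris/NaCl/DTT buffer, pH 7.5 | Compound dosing: One concentration, 12.5 µM, 0.25% DMSO | Times: 90 min incubation of compound, enzyme and substrate at room temperature | Control set: no-enzyme wells high, enzyme-with-substrate wells low | Read-out: % inhibition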
# TbMetRS inhib: T. brucei MetRS inhibitors, primary screen, biochemical, luminescence; hit rate 0.4% among 360,000; inhibition, % at 11.9 µM; purified T. brucei MetRS, ATP depletion, Kinase-Glo luminescence; methionyl-tRNA synthetase (Trypanosoma brucei brucei);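 active means inhibition above a per-plate cutoff of the control wells' mean inhibition plus 3 SD, cut at about 5.5% in these data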;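 further: 0% = DMSO wells median and 100% = median of wells with control inhibitor compound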
#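 System: purified T. brucei MetRS enzyme / Detection: Kinase-Glo luciferase luminescence reporting remaining unconsumed ATP / Medium: HEPES buffer with MgCl2, KCl, DTT, spermine, BSA, pyrophosphatase / Replication: singlicate, one well per compound / Evaluation: percent inhibition relative to median high and low control wells / Schedule: 2 h aminoacylation at 25 °C after 15 min preincubation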
# IDE inh: human IDE inhibitors in live cells, primary screen, fluorescence polarization, HEK cells, FAbetaB substrate. Insulin-degrading enzyme (Homo sapiens), P14735. FAbetaB cleavage. inhibition, % at 5.59 µM. hit rate 0.41% among 320,000;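 active means percent inhibition above the average of all tested compounds plus 3 SD, set per screening campaign, cut at about 16% in these data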;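 further: IDE supplied by intact live HEK cells; FP after avidin binding of uncleaved biotin substrate so inhibition keeps polarization high; 0% = DMSO wells and 100% = 60 µM reference IDE inhibitor Ii1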
# Target sequence (P14735 whole entry, looked up): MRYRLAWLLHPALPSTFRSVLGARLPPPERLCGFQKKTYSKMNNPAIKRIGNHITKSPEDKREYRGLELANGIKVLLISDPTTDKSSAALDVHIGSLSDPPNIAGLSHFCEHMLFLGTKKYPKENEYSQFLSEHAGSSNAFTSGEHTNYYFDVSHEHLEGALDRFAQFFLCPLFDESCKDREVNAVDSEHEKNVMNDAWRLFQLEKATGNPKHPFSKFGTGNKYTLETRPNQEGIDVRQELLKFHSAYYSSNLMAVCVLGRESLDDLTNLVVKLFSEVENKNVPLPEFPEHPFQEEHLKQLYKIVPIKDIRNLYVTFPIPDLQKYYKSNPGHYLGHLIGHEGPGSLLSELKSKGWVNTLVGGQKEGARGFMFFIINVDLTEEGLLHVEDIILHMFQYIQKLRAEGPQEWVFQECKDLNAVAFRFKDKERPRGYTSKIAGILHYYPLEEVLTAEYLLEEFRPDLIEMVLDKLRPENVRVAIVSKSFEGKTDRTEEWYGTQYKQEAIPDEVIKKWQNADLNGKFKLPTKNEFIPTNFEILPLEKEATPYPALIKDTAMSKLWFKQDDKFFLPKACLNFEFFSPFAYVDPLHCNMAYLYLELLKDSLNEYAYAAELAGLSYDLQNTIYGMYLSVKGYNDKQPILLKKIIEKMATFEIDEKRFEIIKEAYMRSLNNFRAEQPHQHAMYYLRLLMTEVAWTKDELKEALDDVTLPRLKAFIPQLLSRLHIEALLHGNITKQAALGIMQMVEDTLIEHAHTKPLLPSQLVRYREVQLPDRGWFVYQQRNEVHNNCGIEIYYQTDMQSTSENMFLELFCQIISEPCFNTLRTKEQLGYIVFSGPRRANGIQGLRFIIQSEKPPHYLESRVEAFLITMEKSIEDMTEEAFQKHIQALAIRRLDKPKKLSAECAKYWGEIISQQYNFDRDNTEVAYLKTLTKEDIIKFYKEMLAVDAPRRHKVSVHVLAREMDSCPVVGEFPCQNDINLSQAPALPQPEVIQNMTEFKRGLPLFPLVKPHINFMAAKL
# IDE act: human IDE activators in live cells, primary screen, fluorescence polarization, HEK cells, FAbeta-B substrate | Insulin-degrading enzyme (Homo sapiens), P14735 | activation, % at 5.96 µM | hit rate 0.073% among 340,000 | FAbeta-B cleavage; 0% vehicle, 100% cell-free pure enzyme wells;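 active means activation above the mean of all tested compounds plus 3 SD, set per screening campaign, cut at about 17% in these data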
# HNF4A DNA FP: change in binding of human HNF4A to DNA, primary screen, biochemical, fluorescence polarization, FITC-DNA | Hepatocyte nuclear factor 4-alpha (Homo sapiens), P41235 | 1 h | activity change, % at 10 µM | hit rate 0.3% among 360,000 | AID 1224865, 2016; in the data active means activity change above about 30%, passing the limit was not always enough
# TPT1 inh: Candida albicans TPT1 enzyme inhibitors, primary screen, biochemical, fluorescence polarization | tRNA 2'-phosphotransferase TPT1 (Candida albicans SC5314) | recombinant caTPT1, FP RNA substrate dephosphorylation | inhibition, % at 5 µM | hit rate 0.81% among 300,000 | AID 1962, 2009;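 active means inhibition above the mean of all tested compounds plus 3 SD, set per screening campaign, cut at about 24% in these data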;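 further: plate controls were DMSO alone for no effect and ferristatin control at 100 nM for full effect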
# HNF4a DNA conf: change in HNF4A binding to DNA, retest, confirmation, biochemical, fluorescence polarization, FITC-DNA | 1 h | hit rate 99% among 210 | shares compounds with HNF4A DNA FP | AID 1224897, 2016 | activity change, % at 12.5 µM; call rule not given here
# Active calls of the source: *; x = no result shown.
SMILES,CSN inh,TbMetRS inhib,IDE inh,IDE act,HNF4A DNA FP,TPT1 inh,HNF4a DNA conf
O=C(Nc1ccc2oc(-c3ccccc3F)nc2c1)c1cncc(Br)c1,1,-1,3,1,-2,7,x
COc1ccc(C=NNc2ccc([N+](=O)[O-])cn2)cc1,6,0,x,-10,72*,x,79*
Cn1nc(C(=O)N2CCN(C(c3ccccc3)c3ccccc3)CC2)c2ccccc2c1=O,4,0,0,0,3,-1,x
O=C(O)c1ccc(Cl)c(S(=O)(=O)Nc2ccccc2C(=O)Nc2ccc(Cl)cc2)c1,1,0,-4,2,0,1,x
Cc1cc(=O)oc2cc(NC(=O)c3cccc(F)c3)ccc12,42*,-1,-8,2,41*,3,35*
Cc1ccc2sc(N(CCCN(C)C)C(=O)c3nc4ccccc4s3)nc2c1C,107*,1,5,15,217*,0,205*
CCN(CC)c1ccc(/C=C(\C#N)C(N)=O)cc1,14,0,x,-2,34*,x,46*
CN1C(=O)c2cccc3c(Cl)ccc(c23)C1=O,0,0,4,0,-6,-5,x
O=C1/C(=C/c2ccc(O)cc2)SC(=S)N1Cc1cccnc1,7,-1,22*,-19,51*,19,61*
CCC(CC)Nc1ccc(C(CC(N)=O)NC(=O)Cc2ccc(Br)cc2)cc1[N+](=O)[O-] (stereo not given),32,0,-2,2,52*,21,37*
Nc1nc(SCC(=O)NCC2CCCO2)[nH]c(=O)c1NC(=O)c1ccc(F)c(F)c1 (stereo not given),-1,-1,0,-6,1,0,x
Clc1ccc(COc2cccc(CNCc3ccncc3)c2)cc1,-3,0,-2,6,-5,1,x
COc1ccc(CNC(=O)c2cn(Cc3ccccc3OC)c(=O)s2)cc1,-8,-1,x,x,-3,x,x
CSc1nc2ccccc2n1CC(=O)Nc1ccccc1,-3,0,1,1,-2,-6,x
CN(C)CCN=Cc1c(O)n(-c2ccc(S(=O)(=O)N3CCOCC3)cc2)c(=O)c2ccccc12,8,-1,x,4,-1,x,x
Nc1nnnn1/N=C/c1cc(Cl)ccc1O,-8,0,9,-9,-10,-10,x
CCOC(=O)N1CCN(S(=O)(=O)c2c(C(=O)N3CCCCC3)c(C)n(C)c2C)CC1,3,-1,1,6,2,0,x
CC(C)[C@H](NC(=O)OC(C)(C)C)c1cc(C(=O)N[C@@H](C)c2ccccc2)c(N)s1,12,-1,x,x,41*,x,37*
O=C(O)c1ccc(CNC(=O)c2ccc3c(c2)OCCO3)cc1,3,-1,-1,3,5,-4,x
Cc1cc(/C=C2/NC(=S)NC2=O)c(C)n1-c1cccnc1,23,0,1,3,49*,22,98*
CCN1C(=O)C(CC(=O)Nc2ccc(OC)cc2)N(CCCN2CCN(c3ccc(F)cc3)CC2)C1=S (stereo not given),6,-1,3,-2,-5,-2,x
COc1ccc(/C=N/Nc2ncnc3c2[nH]c2ccccc23)c(OC)c1OC,1,0,7,-9,1,2,x
COCCN(C(=O)c1csnn1)C(C(=O)NC1CCCCC1)c1ccccc1 (stereo not given),2,0,-4,3,-4,-3,x
O=C(CCc1nnc(CCCc2ccccc2)o1)NCCCC1CCCC1,-12,-1,0,9,1,-1,x
CC(=O)Nc1cc2c(cc1[N+](=O)[O-])-c1ccc(F)cc1C2,6,0,x,5,32*,x,39*
SMILES,CSN inh,TbMetRS inhib,IDE inh,IDE act,HNF4A DNA FP,TPT1 inh,HNF4a DNA conf
Cc1ccc(C(=O)NCc2ccco2)cc1[N+](=O)[O-],-5,0,3,2,0,-4,x
CCOC(=O)N1CCN(C(=O)COc2cc(=O)n(CC)c3ccccc23)CC1,1,0,-1,3,0,5,x
OC(COc1ccc(C2C=CCC2)cc1)CN1CCCCC1 (stereo not given),6,-2,3,6,42*,-1,39*
Cc1cc(C)c(NC(=O)CSCc2nc3sc(C)c(C)c3c(=O)[nH]2)c(Cl)c1,18,0,-1,-9,43*,x,74*
NC(=O)CC(NC(=O)Cc1cccc2ccccc12)c1ccc(NC2CCCCC2)c([N+](=O)[O-])c1 (stereo not given),24,0,0,6,51*,10,56*
CSc1nc2ccc3nc(NC(=O)c4cccs4)sc3c2s1,44*,-1,-1,12,62*,0,40*
O=C(/C=C/c1ccc(OCCCF)cc1)Nc1ccnc(-c2cccnc2)n1,20,-1,1,1,36*,5,52*
Cc1ccc(NC(=O)c2ccc(NCc3ccco3)c([N+](=O)[O-])c2)cc1Cl,90,-1,2,-5,47*,9,93*
CCS(=O)(=O)Nc1cccc(C2=NN(S(=O)(=O)CC)C(c3ccccc3)C2)c1 (stereo not given),10,0,-4,-3,55*,1,79*
CC(C)(C)C(=O)OCc1nc(-c2ccc(F)cc2)cs1,-1,-1,3,-3,1,-1,x
CC(C)(C)Nc1c(C2CCNCC2)nc2c(OCc3ccccc3)cccn12,1,0,x,x,-3,x,x
O=[N+]([O-])c1ccc(C=NNc2ccccc2)cc1,21,0,x,5,47*,x,47*
Cn1c(=O)n(C)c2cc3[nH]cnc3cc21,1,-1,-1,1,-6,-1,x
Cc1ccc(NC(=O)c2ccc(NCC3CCCO3)c([N+](=O)[O-])c2)cc1Cl (stereo not given),41*,-1,1,-1,37*,7,54*
COc1cc(/C=N/NC(=O)c2cccnc2)ccc1OCC(=O)Nc1ccccc1Cl,146*,0,0,4,48*,-3,124*
O=C(N/N=C/c1cccnc1)c1ccc(NC(=O)c2cccc(Cl)c2)cc1,108*,0,11,-2,108*,-1,152*

# From PubChem
